Active and inactive are the calls of the source. The rule behind the calls is not given here.
Legend:
[1] = test system: SGC-7901; assay: Induction of apoptosis in human SGC-7901 cells assessed as cleavage of caspase-7 at 0.5 to 1.5 umol/L after 48 hrs Western blot analysis; type: functional, cell-based; conditions: dose micromol/L 0.5-1.5, time 48.0 hrs
Outline: (§1)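 Western blot. Cells were treated with compound concentrations or DMSO for 48 h, then lysed, and lysates were denatured, run on SDS-PAGE and transferred to nitrocellulose. After blocking in 5% skimmed milk, membranes were incubated with primary antibodies at 4 °C for 8 h, then secondary antibodies, with ECL detection.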

[2] = test system: MGC-803; assay: Inhibition of Ras/Raf/MEK/ERK signalling pathway in human MGC-803 cells assessed as decrease in MEK1 phosphorylation after 48 hrs by Western blot analysis; type: cell-based; conditions: dose micromol/L 0.5-1.5, time 48.0 hrs
Outline: (§2)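 Cells treated with graded concentrations or DMSO for 48 h, then harvested and lysed. Lysates denatured, resolved by SDS-PAGE and transferred to nitrocellulose. Membranes blocked with 5% skimmed milk and probed with primary antibodies at 4 °C for 8 h, then with secondary antibodies. Bands detected by ECL.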

[3] = test system: SGC-7901; assay: Cell cycle arrest at G2 phase in human SGC-7901 cells assessed as downregulation of Cyclin B level at 0.5 to 1.5 umol/L after 48 hrs by Western blot analysis; type: functional, cell-based; conditions: dose micromol/L 0.5-1.5, time 48.0 hrs; outline: as §1
[4] = test system: SGC-7901; assay: Induction of apoptosis in human SGC-7901 cells assessed as downregulation of Mcl-1 level at 0.5 to 1.5 umol/L after 48 hrs Western blot analysis; type: functional, cell-based; conditions: dose micromol/L 0.5-1.5, time 48.0 hrs; outline: as §1
[5] = test system: SGC-7901; assay: Induction of apoptosis in human SGC-7901 cells after 48 hrs by flow cytometry analysis; type: functional, cell-based; conditions: dose micromol/L 0.5-1.5, time 48.0 hrs
[6] = test system: HGC-27; assay: Inhibition of colony formation in human HGC-27 cells at 0.5 to 1.5 umol/L after 7 days by crystal violet staining based assay; type: functional, cell-based; conditions: dose micromol/L 0.5-1.5, time 7.0 day
Outline: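 5000 cells per well seeded and held 24 h at 37 °C, 5% CO2, then exposed to graded concentrations (0.5, 1, 1.5 µmol/L). After 7 days the medium was removed and wells were washed twice with PBS. Colonies fixed in 4% paraformaldehyde and stained with 0.1% crystal violet.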

[7] = test system: MGC-803; assay: Induction of apoptosis in human MGC-803 cells assessed as cleavage of PARP at 0.5 to 1.5 umol/L after 48 hrs Western blot analysis; type: functional, cell-based; conditions: dose micromol/L 0.5-1.5, time 48.0 hrs; outline: as §1
[8] = test system: SGC-7901; assay: Cell cycle arrest in human SGC-7901 cells assessed as accumulation at G2/M phase at 0.5 to 1.5 umol/L after 48 hrs by RNase/propidium iodide staining based flow cytometry; type: functional; conditions: dose micromol/L 0.5-1.5, time 48.0 hrs
Outline: (§3)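 MGC-803, SGC-7901 and HGC-27 cells were seeded in 6-well plates and treated 48 h with compound or DMSO. Cells were then harvested and fixed in 70% cold ethanol at 4 °C for 8 h, and cell-cycle phase distribution was quantified by flow cytometry.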

[9] = test system: MGC-803; assay: Inhibition of Akt/mTOR signalling pathway in human MGC-803 cells assessed as decrease in AKT phosphorylation at Ser473 residue at 0.5 to 1.5 umol/L after 48 hrs by Western blot analysis; type: cell-based; conditions: dose micromol/L 0.5-1.5, time 48.0 hrs; outline: as §2
[10] = test system: SGC-7901; assay: Inhibition of Ras/Raf/MEK/ERK signalling pathway in human SGC-7901 cells assessed as effect on RAS level at 0.5 to 1.5 umol/L after 48 hrs by Western blot analysis; type: cell-based; conditions: dose micromol/L 0.5-1.5, time 48.0 hrs; outline: as §2
[11] = test system: HGC-27; assay: Induction of apoptosis in human HGC-27 cells assessed as cleavage of caspase-7 at 0.5 to 1.5 umol/L after 48 hrs Western blot analysis; type: functional, cell-based; conditions: dose micromol/L 0.5-1.5, time 48.0 hrs; outline: as §1
[12] = test system: SGC-7901; assay: Inhibition of Ras/Raf/MEK/ERK signalling pathway in human SGC-7901 cells assessed as downregulation of c-Myc expression at 0.5 to 1.5 umol/L after 48 hrs by Western blot analysis; type: cell-based; conditions: dose micromol/L 0.5-1.5, time 48.0 hrs; outline: as §2
[13] = test system: HGC-27; assay: Inhibition of Ras/Raf/MEK/ERK signalling pathway in human HGC-27 cells assessed as downregulation of c-Myc expression at 0.5 to 1.5 umol/L after 48 hrs by Western blot analysis; type: cell-based; conditions: dose micromol/L 0.5-1.5, time 48.0 hrs; outline: as §2
[14] = test system: HGC-27; assay: Induction of apoptosis in human HGC-27 cells after 48 hrs by flow cytometry analysis; type: functional, cell-based; conditions: dose micromol/L 0.5-1.5, time 48.0 hrs
[15] = test system: GES1; assay: Cytotoxicity against human GES1 cells assessed as inhibition of cell proliferation after 48 hrs by MTT assay; type: cell-based; conditions: GES1, 48 h
Outline: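 Normal gastric epithelial GES-1 cells were exposed to compound for 48 h. MTT was then added for 4 h at 37 °C. Formazan was dissolved in DMSO after the supernatant was removed, and absorbance was read at 490 nm. IC50 was computed from three independent experiments, given as mean SD.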

[16] = test system: HGC-27; assay: Inhibition of Ras/Raf/MEK/ERK signalling pathway in human HGC-27 cells assessed as effect on RAS level at 0.5 to 1.5 umol/L after 48 hrs by Western blot analysis; type: cell-based; conditions: dose micromol/L 0.5-1.5, time 48.0 hrs; outline: as §2
[17] = test system: MGC-803; assay: Induction of apoptosis in human MGC-803 cells assessed as downregulation of XIAP level at 0.5 to 1.5 umol/L after 48 hrs Western blot analysis; type: functional, cell-based; conditions: dose micromol/L 0.5-1.5, time 48.0 hrs; outline: as §1
[18] = test system: PC-3; assay: Anticancer activity against human PC-3 cells assessed as inhibition of cell proliferation after 48 hrs by MTT assay; type: functional, cell-based; conditions: PC-3, 48 h
Outline: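 MTT assay with 48 h compound exposure. MTT solution was then added and incubated 4 h at 37 °C, the supernatant discarded and formazan dissolved in DMSO, with absorbance read at 490 nm. IC50 values were calculated from three independent experiments, reported as mean SD.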

[19] = test system: SGC-7901; assay: Inhibition of Ras/Raf/MEK/ERK signalling pathway in human SGC-7901 cells assessed as decrease in c-Raf phosphorylation after 48 hrs by Western blot analysis; type: cell-based; conditions: dose micromol/L 0.5-1.5, time 48.0 hrs; outline: as §2
[20] = test system: HGC-27; assay: Induction of apoptosis in human HGC-27 cells assessed as downregulation of Bcl-2 level at 0.5 to 1.5 umol/L after 48 hrs Western blot analysis; type: functional, cell-based; conditions: dose micromol/L 0.5-1.5, time 48.0 hrs; outline: as §1
[21] = test system: MGC-803; assay: Cell cycle arrest at G2 phase in human MGC-803 cells assessed as downregulation of CDK1 level at 0.5 to 1.5 umol/L after 48 hrs by Western blot analysis; type: functional, cell-based; conditions: dose micromol/L 0.5-1.5, time 48.0 hrs; outline: as §1
[22] = test system: HGC-27; assay: Cell cycle arrest in human HGC-27 cells assessed as accumulation at G2/M phase at 0.5 to 1.5 umol/L after 48 hrs by RNase/propidium iodide staining based flow cytometry; type: functional; conditions: dose micromol/L 0.5-1.5, time 48.0 hrs; outline: as §3
[23] = test system: HGC-27; assay: Inhibition of Akt/mTOR signalling pathway in human HGC-27 cells assessed as decrease in AKT phosphorylation at Ser473 residue at 0.5 to 1.5 umol/L after 48 hrs by Western blot analysis; type: cell-based; conditions: dose micromol/L 0.5-1.5, time 48.0 hrs; outline: as §2
[24] = test system: SGC-7901; assay: Inhibition of Ras/Raf/MEK/ERK signalling pathway in human SGC-7901 cells assessed as downregulation of FoxO3a expression at 0.5 to 1.5 umol/L after 48 hrs by Western blot analysis; type: cell-based; conditions: dose micromol/L 0.5-1.5, time 48.0 hrs; outline: as §2
[25] = test system: HGC-27; assay: Induction of apoptosis in human HGC-27 cells assessed as increase in nucleus concentration at 0.5 to 1.5 umol/L after 48 hrs by imaging analysis; type: functional, cell-based; conditions: dose micromol/L 0.5-1.5, time 48.0 hrs
[26] = Selectivity index, ratio of IC50 for human GES1 cells to IC50 for human HGC-27 cells assessed as inhibition of cell proliferation after 48 hrs by MTT assay
Outline: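 Fold selectivity is the IC50 in GES-1 normal gastric epithelial cells divided by the IC50 in the gastric cancer line (HGC-27, MGC-803 or SGC-7901). Both IC50s come from 48 h exposure, MTT (4 h, 37 °C), DMSO solubilisation and 490 nm absorbance, with three independent experiments.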

[27] = test system: MGC-803; assay: Induction of apoptosis in human MGC-803 cells assessed as increase in nucleus concentration at 0.5 to 1.5 umol/L after 48 hrs by imaging analysis; type: functional, cell-based; conditions: dose micromol/L 0.5-1.5, time 48.0 hrs

In the case of `COc1cc(N(Cc2nc3ccccc3[nH]2)S(=O)(=O)c2ccc(C)cc2)cc(OC)c1OC`, the Activity [1] is reported as “Active”, the inhibition [2] is reported as “Dose-dependent effect” and the Activity [3] is reported as “Active”. For the same molecule, the Activity [4] was “Active”, the Activity [5] was “Dose-dependent effect” and the inhibition [6] was “Active”. For the same molecule, the Activity [7] was “Active”, the Activity [8] was “Active” and the inhibition [9] was “Active”. The inhibition [10] was “inactive”, the Activity [11] was “Active” and the inhibition [12] was “Active”. The inhibition [13] was “Active”, the Activity [14] was “Dose-dependent effect” and the IC50 [15] was 15.2 µM. The inhibition [16] was “inactive”, the Activity [17] was “Active” and the IC50 [18] was 3.34 µM. For the same molecule, the inhibition [19] was “Dose-dependent effect”, the Activity [20] was “Active” and the Activity [21] was “Active”. The Activity [22] was “Active”, the inhibition [23] was “Active” and the inhibition [24] was “Active”. The Activity [25] was “Active”, the “Ratio IC50” value [26] was 9.4 and the Activity [27] was “Active”.

— ChEMBL document CHEMBL4665669, “Novel tertiary sulfonamide derivatives containing benzimidazole moiety as potent anti-gastric cancer agents: Design, synthesis and SAR studies” (Eur J Med Chem, 2019)
